# Screens (PubChem)
# CHRM5 PAM: CHRM5 positive allosteric modulation. CHO-K1 hM5, Fluo-8 calcium, ACh EC20 PAM; 0% = ACh EC20, 100% = ACh EC100. activation, % at 3 µM. P08912. hit rate 0.3% among 360,000;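 active means activation above the run cutoff, the mean activation of all test compounds plus 3 SD, cut at about 18% in these data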
#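 Measured by: Fluo-8 calcium fluorescence; material: human M5 receptor in CHO-K1 cells; schedule: Post-acetylcholine fluorescence recording 140 s; benchmarks: low control EC20 acetylcholine (0%), high control EC100 acetylcholine (100%); read-out: Max/basal fluorescence ratio as % of EC20–EC100 ACh window; compound: single dose, 3 µM nominal final test concentration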
# CHRM1 agonist: agonists of human M1 muscarinic receptor. P11229. CHO-K1 hM1, Fluo-8 calcium fluorescence, agonist mode; 0% DMSO, 100% acetylcholine EC100. activation, % at 3 µM. hit rate 0.33% among 360,000;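 active means activation above the run's mean compound activation plus 3 SD, cut at about 16% in these data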;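 further: peak over basal fluorescence ratio within a 140 s kinetic read after compound addition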
# Target sequence (P11229 whole entry, looked up): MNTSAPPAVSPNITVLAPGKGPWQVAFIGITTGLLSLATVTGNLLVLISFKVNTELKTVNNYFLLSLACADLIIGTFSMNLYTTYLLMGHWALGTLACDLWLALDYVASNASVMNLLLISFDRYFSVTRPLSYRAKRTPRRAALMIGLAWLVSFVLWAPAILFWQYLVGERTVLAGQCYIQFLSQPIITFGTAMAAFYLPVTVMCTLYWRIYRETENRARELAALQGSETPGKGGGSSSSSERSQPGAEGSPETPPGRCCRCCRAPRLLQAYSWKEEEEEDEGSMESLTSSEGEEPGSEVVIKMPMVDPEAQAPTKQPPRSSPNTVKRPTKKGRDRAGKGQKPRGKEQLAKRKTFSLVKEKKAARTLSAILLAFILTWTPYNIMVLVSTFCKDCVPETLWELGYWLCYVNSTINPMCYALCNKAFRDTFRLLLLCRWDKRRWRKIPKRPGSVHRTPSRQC
# CHRM1 PAM: positive allosteric modulators of human M1 muscarinic receptor; CHO-K1 hM1, Fluo-8 calcium fluorescence, ACh EC20; 0% = ACh EC20, 100% = maximal ACh; activation, % at 3 µM; hit rate 0.088% among 360,000; in the data active means activation above about 19%, passing the limit was not always enough
# CHRM5 antagonist: blocks acetylcholine activation of human M5 receptor; inhibition, % at 3 µM; hit rate 0.59% among 360,000; P08912; CHO-hM5 cells, Fluo-8 calcium fluorescence, ACh EC80; AID 624040;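 active means inhibition above a per-plate cutoff, the mean of that plate's test compounds plus 3 SD, cut at about 27% in these data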;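 further: 0% = acetylcholine EC80 with DMSO and 100% = DMSO without agonist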
# CHRM5 agonist: agonists of human muscarinic M5 receptor (CHRM5). P08912. CHO-K1 hM5 cells, Fluo-8 calcium fluorescence; 0% DMSO wells, 100% maximal acetylcholine response. activation, % at 3 µM. hit rate 0.19% among 360,000. AID 624037;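 active means activation above the run's mean over test compounds plus 3 SD, cut at about 23% in these data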;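 further: signal is peak over basal fluorescence ratio across the kinetic read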
# CHRM1 antagonist: blocks human M1 muscarinic receptor. CHO-K1 hM1, Fluo-8 calcium fluorescence, ACh EC80 antagonist. inhibition, % at 3 µM. hit rate 1.3% among 360,000. AID 588852;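 active means percent inhibition above its own plate's cutoff, namely the mean of that plate's compound wells plus 3 SD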;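 further: peak over basal fluorescence ratio during 140 s after agonist addition; 0% = ACh EC80 plus DMSO and 100% = DMSO alone without agonist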
# * = called active by the depositor; x = no result shown; + = active, no number; ! = not confirmed by another sample. Shown are actives, neighbours in structure and some others; about 2.2% of the full set was active somewhere.
SMILES,CHRM5 PAM,CHRM1 agonist,CHRM1 PAM,CHRM5 antagonist,CHRM5 agonist,CHRM1 antagonist
COc1ccc(C(=O)NCCNc2ncc(C(F)(F)F)cc2Cl)cc1[N+](=O)[O-],-7,-6,-6,-1,-7,6
O=C(c1ccc(OC2CCN(CCc3ccccc3)CC2)cc1)N1CCCC(O)C1 (stereo unspecified),-9,-11,0,2,-10,-9
CCNC(=O)c1ccc(CSc2nc3ccccc3s2)cc1,-12,0,-5,34*,-1,11
CCOC(=O)c1sc(NC(=O)CN2C(=O)NC3(CCCCCCC3)C2=O)c(C(=O)OCC)c1C,2,-1,2,-2,0,-33
CCC(=O)N1CCCC1(C)C(=O)NCc1ccc(SC)cc1 (stereo unspecified),1,-3,9,2,0,-12
COc1cccc(C(=O)Nc2cc(C)ccc2NC(=O)COc2ccccc2)c1,1,-10,-17,-3,5,48*
C[N+]1(C)CCC(OC(=O)C(O)(c2ccccc2)C2CCCC2)C1 (stereo unspecified),-19,-9,-25,98*,-2,97*
O=C1CCC/C(=N/NC(=O)c2ccc(CN3c4cccc5cccc(c45)S3(=O)=O)cc2)C1,1,19*,5,-4,-2,-7
FC(F)(F)c1cc(Cl)c2nnc(-c3ccccn3)n2c1,-2,-5,2,8,1,5
COc1ccc(OCc2n(CC(=O)OC3CC(C)CCC3C(C)C)c3ccccc3[n+]2C)cc1 (stereo unspecified),-14,-5,-22,6,-19,39*
O=C(COc1ccccc1)Nc1cc(Cl)ccc1Cl,3,-6,11,2,-1,-28
CN(C)CCCN(C(=O)c1cccs1)c1nc(-c2ccccc2)cs1,-18,19*,-12,21,-5,41*
Cc1ccc(S(=O)(=O)NNc2c3ccccc3nc3ccc(Cl)cc23)cc1,0,-2,4,21,-4,-8
CCC(C)Sc1nc2c(c(=O)[nH]c(=O)n2C)n1C (stereo unspecified),3,-6,-1,2,-1,8
N#Cc1ccccc1/C=C/C(=O)N1CCOCC1,-23,5,-1,12,34*,7
COc1ccccc1CCNC(=O)Cn1c(=O)oc2ccccc21,-14,-1,9,40*,-3,-11
O=C(CSc1nnc(-c2ccccc2F)n1C1CC1)Nc1cccnc1Cl,-3,-6,4,2,1,-7
Cn1c(SCC(=O)N2c3ccccc3Sc3ccc(Cl)cc32)nnc1-c1ccco1,-5,-13,-12,-1,0,-3
COc1cc(/C=C(\C#N)C(N)=O)ccc1OCc1c(C)no[n+]1[O-],-7,-1,1,3,3,1
COc1ccc(CC(=O)NC2CCS(=O)(=O)C2)cc1 (stereo unspecified),2,-1,8,1,0,-10
COc1ccc(NC(=O)C2CCCN2S(=O)(=O)c2cccc3cccnc23)cc1OC (stereo unspecified),-4,-2,4,-4,-1,-14
c1ccc(CN2CCN(C(c3ccccc3)c3ccccc3)CC2)cc1,-26,-9,-25,9,-17,44*
COc1ccc(C(=O)Nc2ccc(C)cn2)cc1S(=O)(=O)N1CCCc2ccccc21,-10,-4,-13,1,-6,23*
CC(C)C(=O)Nc1ccc2c(c1)nc(CCN1CCN(c3ccccc3)CC1)n2C,-4,-8,-19,12,-6,45*
Cn1c(=O)c2cc(NC(=O)Cc3cccc4ccccc34)ccc2n1-c1ccccc1,-4,-5,-2,0,0,-7
SMILES,CHRM5 PAM,CHRM1 agonist,CHRM1 PAM,CHRM5 antagonist,CHRM5 agonist,CHRM1 antagonist
COc1cccc(-c2nc(CS(=O)(=O)CC(=O)Nc3ccccc3Br)c(C)o2)c1,-1,-3,5,-1,-4,-9
O=C(Nc1ccccc1)Nc1ccc2nnsc2c1,-35,5,-21,44*,6,59*
Cc1ccc(N(C(=O)CS(=O)CC(=O)Nc2ccc(F)cc2)C(C)C(=O)NC(C)(C)C)cc1 (stereo unspecified),-2,-2,18,9,-2,-20
CC1CNCCN1S(=O)(=O)c1cccc2cnccc12 (stereo unspecified),-19,42*!,-19,4,52*!,-3
CCCCc1c(C)c(C#N)c2[nH]c3ccccc3n2c1=O,-4,-1,5,-1,1,-6
CC(C)(C)c1ccc(S(=O)(=O)N2CCNC(=O)C2)cc1,1,-7,-4,7,-3,8
COc1ccccc1CN(Cc1nc2ccccc2c(=O)[nH]1)S(=O)(=O)c1ccc2ccccc2c1,-6,-7,-25,-3,4,43*
Cc1nnc(N2CCCC(C(=O)Nc3cc(F)ccc3F)C2)c2nn(-c3ccccc3)c(C)c12 (stereo unspecified),0,-6,-18,0,-3,32
CC(Sc1nnc(C2CC2)n1N)C(=O)NC1CCCCC1C (stereo unspecified),1,-1,4,10,-3,-3
CC(c1nccs1)N(C)C(=O)c1ccc(OC2CCN(CCc3ccccc3)CC2)cc1 (stereo unspecified),-14,-6,-10,36*,-9,13
CC1CCN(CCCNC(=O)c2nn(C)c3c2CS(=O)(=O)c2ccccc2-3)CC1,-3,-5,-10,5,-4,16
O=C(Cc1ccc(F)cc1)Nc1ccc(Cl)cn1,49*,-6,6,30*,0,-16
CCOC(=O)c1nn(C)c2[nH]c(=O)n(C)c(=O)c12,4,-1,5,2,4,-12
O=C(NCc1ccccc1)C(c1ccccc1)N(C(=O)c1csnn1)c1ccccc1 (stereo unspecified),-3,-8,-6,17,-1,15
Cn1nnnc1N=N/C(=N/Nc1ccccc1)c1ccccc1,1,-6,13,11,-1,-17
Cc1ccsc1C(=O)OCC(=O)NC1CCCC(C)C1C (stereo unspecified),12,-8,7,0,-2,-11
Cc1cc([N+](=O)[O-])nn1CCC(=O)Nc1nccs1,18*,-6,19,-34,5,-2
O=C(OCCC12CC3CC(CC(C3)C1)C2)c1ccc(NCc2cc(O)ccc2O)cc1,27*,13,35*,-2,21,-11
CCC1CCCCN1C/C=C/c1ccccc1[N+](=O)[O-] (stereo unspecified),-21,-8,-20,55*,-11,89*
C[C@H](NC(=O)c1nc[nH]c1C(=O)NCCCCCNC(=O)OC(C)(C)C)C(=O)OCc1ccccc1,-39,-1,-28,24,2,45*
Cn1nnnc1SCC(=O)c1ccc(Br)s1,-5,-5,-3,-1,-4,20
O=C(c1ccc(OC2CCN(Cc3ccccc3C(F)(F)F)CC2)cc1)N1CCCCC1,-7,-3,-6,29*,-5,8
Cn1c(=O)n(CCc2ccccc2)c(=O)c2c1nc1n2CCN1Cc1ccco1,-32,0,-7,7,-5,32*
